ChEMBL document CHEMBL1275598, “In vitro activity of ceftaroline against community-associated methicillin-resistant, vancomycin-intermediate, vancomycin-resistant, and daptomycin-nonsusceptible Staphylococcus aureus isolates” (2010)

Legend:
Assay type in all cases: functional
Staphylococcus aureus [1] = test: Bactericidal activity against community-acquired methicillin-resistant Staphylococcus aureus assessed as antibiotic concentration that reduced the number of viable cells by =>99.9% by colony count method
How it was run: (§1)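 MBC per CLSI following microdilution in cation-adjusted Mueller-Hinton broth. Defined as the concentration giving ≥99.9% reduction in viable cells, judged from colony counts of the growth control well against Pearson rejection-value tables. CA-MRSA isolates were hospital patients' isolates with positive MRSA culture within 48 h of admission.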

Staphylococcus aureus [2] = test: Antimicrobial activity against vancomycin resistant Staphylococcus aureus VRS-10 expressing SCCmec type 2 element by microdilution method
How it was run: (§2)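 Broth microdilution per CLSI in cation-adjusted Mueller-Hinton broth. Antibiotic powders were reconstituted per CLSI. The MIC was read visually as the lowest drug concentration with no visible growth. S. aureus ATCC 29213 and E. faecalis ATCC 29212 served as control strains. VISA and VRSA isolates came from the NARSA program.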

Staphylococcus aureus [3] = test: Antimicrobial activity against vancomycin intermediate Staphylococcus aureus NRS-51 expressing SCCmec type 2 element by microdilution method
How it was run: (§3)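 MIC by broth microdilution in cation-adjusted Mueller-Hinton broth, following CLSI guidelines; antibiotic powders reconstituted per CLSI. Read visually as the lowest drug concentration well with no visible growth. S. aureus ATCC 29213 and E. faecalis ATCC 29212 served as control strains. CA-MRSA: hospital patients culture-positive within 48 h of admission. DNSSA: patient blood isolates. VISA: obtained from the NARSA program.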

Staphylococcus aureus [4] = test: Antimicrobial activity against vancomycin resistant Staphylococcus aureus VRS-1 expressing SCCmec type 2 element by microdilution method; how it was run: as §2
Staphylococcus aureus [5] = test: Antimicrobial activity against community-acquired methicillin-resistant Staphylococcus aureus assessed as susceptible isolates by microdilution method
How it was run: (§4)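 MICs by CLSI broth microdilution in cation-adjusted Mueller-Hinton broth, read visually as the lowest concentration with no visible growth. Percentages of susceptible or resistant isolates assigned using CLSI breakpoints. Isolates: CA-MRSA (n = 92, positive within 48 h of admission) and DNSSA (n = 7, blood).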

Staphylococcus aureus [6] = test: Bactericidal activity against vancomycin-resistant Staphylococcus aureus assessed as antibiotic concentration that reduced the number of viable cells by =>99.9% by colony count method; details: Staphylococcus aureus; how it was run: as §1
Staphylococcus aureus [7] = test: Antimicrobial activity against vancomycin intermediate Staphylococcus aureus NRS-118 expressing SCCmec type 1 element by microdilution method; how it was run: as §3
Staphylococcus aureus [8] = test: Antimicrobial activity against vancomycin intermediate Staphylococcus aureus NRS-402 expressing SCCmec type 2 element by microdilution method; how it was run: as §3
Staphylococcus aureus [9] = test: Antimicrobial activity against vancomycin intermediate Staphylococcus aureus NRS-24 expressing SCCmec type 2 element by microdilution method; how it was run: as §3
Staphylococcus aureus [10] = test: Antimicrobial activity against vancomycin intermediate Staphylococcus aureus NRS-23 expressing SCCmec type 2 element by microdilution method; how it was run: as §3
Staphylococcus aureus [11] = test: Antimicrobial activity against vancomycin resistant Staphylococcus aureus VRS-6 expressing SCCmec type 2 element by microdilution method; how it was run: as §2
Staphylococcus aureus [12] = test: Antimicrobial activity against vancomycin-intermediate Staphylococcus aureus assessed as susceptible isolates by microdilution method
How it was run: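 CLSI broth microdilution in cation-adjusted Mueller-Hinton broth. MIC is the lowest concentration well with no visible growth, read by eye. Isolates were classed susceptible from CLSI breakpoints. S. aureus ATCC 29213 and E. faecalis ATCC 29212 were used as MIC control strains.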

Staphylococcus aureus [13] = test: Antimicrobial activity against vancomycin resistant Staphylococcus aureus VRS-4 expressing SCCmec type 4 element by microdilution method; how it was run: as §2
Staphylococcus aureus [14] = test: Antimicrobial activity against vancomycin intermediate Staphylococcus aureus NRS-74 expressing SCCmec type 2 element by microdilution method; how it was run: as §3
Staphylococcus aureus [15] = test: Antimicrobial activity against vancomycin resistant Staphylococcus aureus VRS-3 expressing SCCmec type 4 element by microdilution method; how it was run: as §2
Staphylococcus aureus [16] = test: Antimicrobial activity against vancomycin resistant Staphylococcus aureus VRS-7 expressing SCCmec element by microdilution method; how it was run: as §2
Staphylococcus aureus [17] = test: Antimicrobial activity against vancomycin intermediate Staphylococcus aureus NRS-19 expressing SCCmec type 2 element by microdilution method; how it was run: as §3
Staphylococcus aureus [18] = test: Antimicrobial activity against daptomycin-nonsusceptible Staphylococcus aureus assessed as susceptible isolates by microdilution method; how it was run: as §4
Staphylococcus aureus [19] = test: Antimicrobial activity against community-acquired methicillin-resistant Staphylococcus aureus assessed as resistant isolates by microdilution method; how it was run: as §4
Staphylococcus aureus [20] = test: Antimicrobial activity against vancomycin resistant Staphylococcus aureus VRS-2 expressing SCCmec type 2 element by microdilution method; how it was run: as §2
Staphylococcus aureus [21] = test: Antimicrobial activity against vancomycin intermediate Staphylococcus aureus NRS-26 expressing SCCmec type 2 element by microdilution method; how it was run: as §3
Staphylococcus aureus [22] = test: Antimicrobial activity against vancomycin-resistant Staphylococcus aureus by microdilution method; how it was run: as §2
Staphylococcus aureus [23] = test: Antimicrobial activity against vancomycin intermediate Staphylococcus aureus NRS-27 expressing SCCmec type 2 element by microdilution method; how it was run: as §3
Staphylococcus aureus [24] = test: Antimicrobial activity against vancomycin-intermediate Staphylococcus aureus assessed as resistant isolates by microdilution method
How it was run: (§5)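 CLSI broth microdilution MICs in cation-adjusted Mueller-Hinton broth, read visually as the lowest concentration with no visible growth. Percent of isolates classed susceptible or resistant was assigned using CLSI breakpoints.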

Staphylococcus aureus [25] = test: Antimicrobial activity against daptomycin-nonsusceptible Staphylococcus aureus assessed as resistant isolates by microdilution method; how it was run: as §4
Staphylococcus aureus [26] = test: Antimicrobial activity against vancomycin intermediate Staphylococcus aureus NRS-76 expressing SCCmec type 2 element by microdilution method; how it was run: as §2
Staphylococcus aureus [27] = test: Antimicrobial activity against vancomycin-intermediate Staphylococcus aureus by microdilution method; how it was run: as §2
Staphylococcus aureus [28] = test: Antimicrobial activity against vancomycin intermediate Staphylococcus aureus NRS-3 expressing SCCmec type 2 element by microdilution method; how it was run: as §3
Staphylococcus aureus [29] = test: Bactericidal activity against vancomycin-intermediate Staphylococcus aureus assessed as antibiotic concentration that reduced the number of viable cells by =>99.9% by colony count method
How it was run: (§6)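 MBC per CLSI guidelines. It was taken as the antibiotic concentration giving ≥99.9% reduction in viable cells, based on colony counts from the growth control well and rejection values from Pearson's tables.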

Staphylococcus aureus [30] = test: Antimicrobial activity against vancomycin resistant Staphylococcus aureus VRS-5 expressing SCCmec type 2 element by microdilution method; how it was run: as §2
Staphylococcus aureus [31] = test: Antimicrobial activity against vancomycin intermediate Staphylococcus aureus NRS-22 expressing SCCmec type 2 element by microdilution method; how it was run: as §3
Staphylococcus aureus [32] = test: Antimicrobial activity against vancomycin resistant Staphylococcus aureus VRS-9 expressing SCCmec type 2 element by microdilution method; how it was run: as §2
Staphylococcus aureus [33] = test: Antimicrobial activity against vancomycin resistant Staphylococcus aureus VRS-8 expressing SCCmec element by microdilution method; how it was run: as §2
Staphylococcus aureus [34] = test: Antimicrobial activity against vancomycin intermediate Staphylococcus aureus NRS-68 expressing SCCmec type 2 element by microdilution method; how it was run: as §3
Staphylococcus aureus [35] = test: Antimicrobial activity against vancomycin intermediate Staphylococcus aureus NRS-403 expressing SCCmec type 2 element by microdilution method; how it was run: as §3
Staphylococcus aureus [36] = test: Antimicrobial activity against vancomycin-resistant Staphylococcus aureus assessed as susceptible isolates by microdilution method; how it was run: as §5
Staphylococcus aureus [37] = test: Bactericidal activity against daptomycin-nonsusceptible Staphylococcus aureus assessed as antibiotic concentration that reduced the number of viable cells by =>99.9% by colony count method; how it was run: as §6
Staphylococcus aureus [38] = test: Antimicrobial activity against vancomycin-resistant Staphylococcus aureus assessed as resistant isolates by microdilution method; how it was run: as §5
Staphylococcus aureus [39] = test: Antimicrobial activity against community-acquired methicillin-resistant Staphylococcus aureus by microdilution method; how it was run: as §3
Staphylococcus aureus [40] = test: Antimicrobial activity against vancomycin intermediate Staphylococcus aureus NRS-4 expressing SCCmec type 2 element by microdilution method; how it was run: as §3
Staphylococcus aureus [41] = test: Antimicrobial activity against vancomycin intermediate Staphylococcus aureus NRS-73 expressing SCCmec type 4d element by microdilution method; how it was run: as §3
Staphylococcus aureus [42] = test: Antimicrobial activity against vancomycin intermediate Staphylococcus aureus NRS-404 expressing SCCmec type 2 element by microdilution method; how it was run: as §3
Staphylococcus aureus [43] = test: Antimicrobial activity against vancomycin intermediate Staphylococcus aureus NRS-17 expressing SCCmec type 2 element by microdilution method; how it was run: as §3
Staphylococcus aureus [44] = test: Antimicrobial activity against daptomycin-nonsusceptible Staphylococcus aureus by microdilution method; details: Staphylococcus aureus; how it was run: as §3
Staphylococcus aureus [45] = test: Antimicrobial activity against vancomycin intermediate Staphylococcus aureus NRS-126 expressing SCCmec type 2 element by microdilution method; how it was run: as §3
Staphylococcus aureus [46] = test: Antimicrobial activity against vancomycin intermediate Staphylococcus aureus NRS-18 expressing SCCmec type 2 element by microdilution method; how it was run: as §3

CCC[C@@H]1C[C@@H](C(=O)N[C@@H]([C@H]2O[C@H](SC)[C@H](O)[C@@H](O)[C@H]2O)[C@H](C)Cl)N(C)C1 [CLINDAMYCIN]
0.12 µg/mL: MIC50 (Staphylococcus aureus [39])
8 µg/mL: MBC50 (Staphylococcus aureus [1])
17%: Activity (Staphylococcus aureus [12])
86%: Activity (Staphylococcus aureus [25])
> 0.12 µg/mL: MBC (Staphylococcus aureus [29]; Staphylococcus aureus)
> 64 µg/mL: MIC (Staphylococcus aureus [2]) | MIC (Staphylococcus aureus [3]) | MIC (Staphylococcus aureus [4]) | MBC (Staphylococcus aureus [6]) | MIC (Staphylococcus aureus [7]) | MIC (Staphylococcus aureus [8]) | MIC (Staphylococcus aureus [9]) | MIC (Staphylococcus aureus [10]) | MIC (Staphylococcus aureus [11]) | MIC (Staphylococcus aureus [13]) | MIC (Staphylococcus aureus [14]) | MIC (Staphylococcus aureus [15]) | MIC (Staphylococcus aureus [16]) | MIC (Staphylococcus aureus [17]) | MIC (Staphylococcus aureus [20]) | MIC (Staphylococcus aureus [21]) | MIC (Staphylococcus aureus [22]) | MIC50 (Staphylococcus aureus [22]) | MIC90 (Staphylococcus aureus [22]) | MIC (Staphylococcus aureus [23]) | MIC50 (Staphylococcus aureus [27]) | MIC90 (Staphylococcus aureus [27]) | MIC (Staphylococcus aureus [28]) | MIC (Staphylococcus aureus [30]) | MIC (Staphylococcus aureus [31]) | MIC (Staphylococcus aureus [32]) | MIC (Staphylococcus aureus [33]) | MIC (Staphylococcus aureus [34]) | MIC (Staphylococcus aureus [35]) | MIC90 (Staphylococcus aureus [39]) | MIC (Staphylococcus aureus [40]) | MIC50 (Staphylococcus aureus [44]) | MIC (Staphylococcus aureus [45]) | MIC (Staphylococcus aureus [46])
64%: Activity (Staphylococcus aureus [5])
> 1 µg/mL: MBC (Staphylococcus aureus [1]; Staphylococcus aureus)
0%: Activity (Staphylococcus aureus [36])
>64 µg/mL: MBC50 (Staphylococcus aureus [29]) | MBC90 (Staphylococcus aureus [29]) | MBC50 (Staphylococcus aureus [37])
83%: Activity (Staphylococcus aureus [24])
100%: Activity (Staphylococcus aureus [38])
14%: Activity (Staphylococcus aureus [18])
0.06 µg/mL: MIC (Staphylococcus aureus [26]) | MIC (Staphylococcus aureus [41]) | MIC (Staphylococcus aureus [42]) | MIC (Staphylococcus aureus [43])
36%: Activity (Staphylococcus aureus [19])
